Source: ChEMBL document CHEMBL1149808, “Cyclic nucleotide phosphodiesterase type 4 inhibitors: evaluation of pyrazolo[1,5-a]-1,3,5-triazine ring system as an adenine bioisostere” (Eur J Med Chem, 2008)

Legend:
[1] = Inhibition of PDE4
How it was run: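 PDE4 from bovine aorta media layer; [³H]-cAMP hydrolysis, two-step assay, with 1 mM EGTA and cGMP 50 added to suppress PDE3, 50 mM Tris-HCl pH 7.5, 2 mM magnesium acetate, 1 mg/mL BSA, 1% DMSO. IC50 by regression over concentration-response data, mean of three runs.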

PBMC = assay: Antiinflammatory activity in human PBMC assessed as inhibition of LPS-stimulated TNFalpha release after 24 hrs by trypan blue exclusion test; type: functional, cell-based; details: in the assay text read “ELISA” for “trypan blue exclusion test”
How it was run: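 Human PBMCs from density-gradient interface, washed in HBSS-CMF, 2 × 10⁶ cells/mL, exposed to drug 10^-8 to 10^-5 M with or without Salmonella abortus equi LPS, 24 h, 37 °C, 5% CO₂. Supernatants stored at -80 °C, then TNFα measured by two-site ELISA (OD 450 nm, o-phenylenediamine), interpolated on standard curve by four-parameter logistics; viability by Trypan blue exclusion.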

[2] = Inhibition of PDE5 at 10 uM
How it was run: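 Bovine aortic media PDE5 measured as [³H]-cGMP hydrolysis in two-step assay with 1 mM EGTA, 50 mM Tris-HCl pH 7.5, 2 mM magnesium acetate, 1 mg/mL BSA; inhibitor in DMSO, 1% final.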

[3] = target: T1, cGMP-dependent 3',5'-cyclic phosphodiesterase (Bos taurus) (UniProt P14099); assay: Inhibition of bovine aorta PDE2 at 10 uM in presence of cGMP
T1 sequence (whole entry): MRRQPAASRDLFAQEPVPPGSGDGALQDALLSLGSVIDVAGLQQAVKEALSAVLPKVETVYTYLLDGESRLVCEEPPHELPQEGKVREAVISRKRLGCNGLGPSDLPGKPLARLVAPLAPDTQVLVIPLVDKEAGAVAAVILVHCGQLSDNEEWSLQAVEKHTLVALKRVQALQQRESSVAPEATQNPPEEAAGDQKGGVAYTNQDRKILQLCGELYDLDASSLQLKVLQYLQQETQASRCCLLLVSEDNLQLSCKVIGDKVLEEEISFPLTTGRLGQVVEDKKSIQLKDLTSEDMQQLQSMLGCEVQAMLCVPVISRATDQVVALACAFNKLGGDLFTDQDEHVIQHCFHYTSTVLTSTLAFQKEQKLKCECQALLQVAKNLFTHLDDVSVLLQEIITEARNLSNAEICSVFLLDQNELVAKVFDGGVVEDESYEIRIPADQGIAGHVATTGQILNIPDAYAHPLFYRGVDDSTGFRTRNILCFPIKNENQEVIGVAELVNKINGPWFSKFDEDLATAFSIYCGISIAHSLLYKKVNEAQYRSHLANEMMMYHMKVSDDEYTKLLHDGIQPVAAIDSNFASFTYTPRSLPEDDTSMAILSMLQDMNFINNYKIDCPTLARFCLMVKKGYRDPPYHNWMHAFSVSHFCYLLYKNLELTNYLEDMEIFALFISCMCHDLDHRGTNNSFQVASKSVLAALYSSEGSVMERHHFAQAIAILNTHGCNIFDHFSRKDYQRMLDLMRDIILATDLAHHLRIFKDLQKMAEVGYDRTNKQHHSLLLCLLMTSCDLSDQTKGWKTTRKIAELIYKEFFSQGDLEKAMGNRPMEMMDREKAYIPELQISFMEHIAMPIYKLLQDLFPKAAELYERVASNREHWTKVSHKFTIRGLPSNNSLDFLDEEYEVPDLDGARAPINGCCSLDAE
How it was run: (§1)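 PDE2 isolated from cultured bovine aortic endothelial cells; two-step assay using [³H]-cAMP plus 1 mM EGTA in 50 mM Tris-HCl pH 7.5, 2 mM magnesium acetate, 1 mg/mL BSA; activated state with 5 cGMP. DMSO 1% final; IC50 by regression from concentration-response curves, three determinations.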

[4] = Inhibition of PDE3 at 10 uM
How it was run: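 Bovine aortic media PDE3, two-step assay with [³H]-cAMP plus 1 mM EGTA in Tris-HCl 50 mM pH 7.5, 2 mM Mg acetate, BSA 1 mg/mL; rolipram 50 present to block PDE4 contamination. DMSO 1% final.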

[5] = Inhibition of PDE1 at 10 uM in absence of calmodulin
[6] = Inhibition of PDE1 at 10 uM in presence of calmodulin
How it was run: (§2)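 PDE1 purified from bovine aorta media layer; two-step radioassay with [³H]-cGMP substrate in 50 mM Tris-HCl pH 7.5, 2 mM magnesium acetate, 1 mg/mL BSA. Calmodulin-activated state: 18 nM calmodulin plus 10 mM CaCl₂. Inhibitors from DMSO, 1% final. IC50 by regression from concentration-response curves, mean of three determinations.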

[7] = target: T1, cGMP-dependent 3',5'-cyclic phosphodiesterase (Bos taurus); assay: Inhibition of bovine aorta PDE2 at 10 uM in absence of cGMP
[8] = Inhibition of PDE1 in presence of calmodulin; how it was run: as §2
[9] = target: T2, cGMP-dependent 3',5'-cyclic phosphodiesterase (Bos taurus, UniProt P14099); assay: Inhibition of bovine aorta PDE2 in presence of cGMP; how it was run: as §1
T2 sequence (P14099 whole entry): T1 sequence (whole entry)

`CNc1nc(C)nc2c(-c3cccc(C(C)=O)c3)cnn12` gave an IC50 [1] of 0.54 µM.
`CNc1nc(C)nc2c(-c3cc4ccccc4o3)cnn12` gave an IC50 [1] of 6.2 µM.
With `CNc1nc(C(F)(F)F)nc2c(Cc3ccccc3)cnn12` the Activity (PBMC) was “Dose-dependent effect” and the IC50 [1] was 0.077 µM.
`CNc1nc(C)nc2c(-c3ccccc3Cl)cnn12` showed an IC50 [1] of 2.9 µM.
In the case of `CNc1nc(C)nc2c(-c3cccc([N+](=O)[O-])c3)cnn12`, the IC50 [1] is reported as 1.2 µM.
Work on `CCCc1nc(NC)n2ncc(Cc3ccccc3OC)c2n1` yielded an inhibition [2] of 38%, an inhibition [3] of 31% and an inhibition [4] of 16%. For the same compound, the Activity (PBMC) was “Dose-dependent effect”, the inhibition [5] was 27% and the IC50 [1] was 0.013 µM. For the same compound, the inhibition [6] was 35% and the inhibition [7] was 19%.
Compound `CCCc1nc(NC)n2ncc(Cc3ccccc3)c2n1` has an inhibition [2] of 16%, an inhibition [3] of 20% and an inhibition [4] of 10%. It also gave an inhibition [5] of 24%, an IC50 [1] of 0.048 µM and an inhibition [6] of 25%. The inhibition [7] was 20%.
With `CNc1nc(C)nc2c1ncn2Cc1ccccc1OC` the IC50 [1] was 0.061 µM.
`CNc1nc(C)nc2c(Cc3ccoc3)cnn12` gave an IC50 [1] of 0.078 µM.
Work on `CNc1nc(C)nc2c(Cc3ccccc3)cnn12` yielded an inhibition [2] of 33%, an inhibition [4] of 8.6% and an inhibition [5] of 37%. It also gave an IC50 [1] of 0.098 µM, an inhibition [7] of 19% and an IC50 [8] of 14 µM. For the same compound, the IC50 [9] was 56 µM.
For `CNc1nc(C(F)(F)F)nc2c(Cc3ccccc3OC)cnn12`, the inhibition [2] was 74%, the inhibition [4] was 24% and the Activity (PBMC) was “Dose-dependent effect”. The inhibition [5] was 20%, the IC50 [1] was 0.011 µM and the inhibition [7] was 16%.
For `CNc1nc(C)nc2c(-c3ccco3)cnn12`, the IC50 [1] was 3.1 µM.
With `CNc1nc(C)nc2c(-c3cccc(C(F)(F)F)c3)cnn12` the IC50 [1] was 0.13 µM.
With `CNc1nc(C)nc2c(C(=O)c3ccccc3)cnn12` the inhibition [2] was 8%, the inhibition [3] was 17% and the inhibition [4] was 11%. The inhibition [5] was 16%, the IC50 [1] was 0.12 µM and the inhibition [6] was 29%. It also gave an inhibition [7] of 15%.
`CCCc1nc(NC)c2ncn(Cc3ccccc3)c2n1` gave an IC50 [1] of 0.088 µM.
With `CNc1nc(C)nc2c(-c3cc4ccccc4s3)cnn12` the IC50 [1] was 3.5 µM.
For `CCCc1nc(NC)c2ncn(Cc3ccccc3OC)c2n1`, the IC50 [1] was 0.007 µM.
In the case of `CNc1nc(C)nc2c(Cc3ccc4ccccc4c3)cnn12`, the IC50 [1] is reported as 0.27 µM.
`CNc1nc(C)nc2c(-c3cccc4ccccc34)cnn12` gave an IC50 [1] of 0.21 µM.
`CNc1nc(C)nc2c(Cc3ccco3)cnn12` showed an IC50 [1] of 0.1 µM.
Work on `CNc1nc(C)nc2c(-c3ccccc3)cnn12` yielded an inhibition [2] of 11%, an inhibition [3] of 11% and an inhibition [4] of 2.7%. For the same compound, the inhibition [5] was 21%, the IC50 [1] was 0.27 µM and the inhibition [6] was 20%. It also gave an inhibition [7] of 3.6%.
In the case of `CCCC#Cc1cnn2c(NC)nc(C)nc12`, the IC50 [1] is reported as 0.41 µM.
Compound `CNc1nc(C(F)(F)F)nc2c1ncn2Cc1ccccc1OC` has an IC50 [1] of 0.0014 µM.
For `CNc1nc(C)nc2c(Cc3cccs3)cnn12`, the IC50 [1] was 0.07 µM.
`CNc1nc(C)nc2c(-c3cccs3)cnn12` showed an IC50 [1] of 2.4 µM.
In the case of `CNc1nc(C)nc2c1ncn2Cc1ccccc1`, the IC50 [1] is reported as 0.28 µM.
Compound `CCC(O)c1cnn2c(NC)nc(C)nc12` (stereo not given) has an IC50 [1] of 4.8 µM.
With `CC#Cc1cnn2c(NC)nc(C)nc12` the IC50 [1] was 6.4 µM.
